Source: PubChem BioAssay (several laboratories)
Rows were chosen to be rich in hits. Some 12% of all compounds tested hit in one or more screens of this group.
L major viab: Leishmania major promastigote growth inhibition, primary screen; Leishmania major promastigotes, resazurin fluorescence viability; inhibition, % at 10 µM; 200,000 tested, 9% active; in the data active = inhibition above about 50%;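 also: promastigotes grown with compound for 44 hours at 28 °C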
Diaph inh CS: diaphorase inhibitors and chemical oxidizers, primary screen, counter-screen for diaphorase-coupled primary assays, biochemical, uHTS, resorufin fluorescence | 190,000 tested, 0.69% active | inhibition, % at 20 µM | diaphorase resazurin-to-resorufin fluorescence, NADH, 16 min; bacterial (C. kluyveri) enzyme, not human;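 active = primary screen inhibition at 20 µM above a set limit, cut at about 50% in these data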;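 also: plate controls were DMSO with full reaction for no effect and wells lacking NADH for full effect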
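Test system: Clostridium kluyveri diaphorase enzyme / Quantity: diaphorase at 0.14 U/mL in enzyme working solution / Incubation: 16-min room-temperature incubation before reading / Benchmarks: NADH-free wells as positive control, DMSO-only neutral wells / Signal: resorufin fluorescence 544/590 nm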
ROMK mod: ROMK potassium channel modulators, primary screen, cell-based, thallium flux, MLSMR library | B-score at 10 µM | ATP-sensitive inward rectifier potassium channel 1 (Homo sapiens), P48048 | 130,000 tested, 2% active | Tet-inducible ROMK, thallium flux fluorescence; actives lie on both sides;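 active = signal ratio slope over the read window, or its plate-corrected B-score, at least 3 SD from the plate mean, either direction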;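 also: B-score of the F/F0 ratio slope over 7 to 12 s after thallium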
KCC2 mod: KCC2 cotransporter modulators, thallium flux, primary screen, cell-based, HEK293 KCC2, FluoZin-2 fluorescence, MLSMR | Solute carrier family 12 member 5 (Homo sapiens), Q9H2X9 | KCC2 cells, thallium flux FluoZin-2 fluorescence | B-score of Tl+ flux slope (higher = more flux/activation; lower = inhibition) at 10 µM | 190,000 tested, 2.2% active | AID 1456, 2008;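 active = thallium flux slope and its plate-corrected score both differing from the plate sample mean at a set confidence after two filtering rounds, in either direction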;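 also: slope of fluorescence scaled to starting intensity during 10 to 20 s after thallium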
Target sequence (Q9H2X9 whole entry, looked up): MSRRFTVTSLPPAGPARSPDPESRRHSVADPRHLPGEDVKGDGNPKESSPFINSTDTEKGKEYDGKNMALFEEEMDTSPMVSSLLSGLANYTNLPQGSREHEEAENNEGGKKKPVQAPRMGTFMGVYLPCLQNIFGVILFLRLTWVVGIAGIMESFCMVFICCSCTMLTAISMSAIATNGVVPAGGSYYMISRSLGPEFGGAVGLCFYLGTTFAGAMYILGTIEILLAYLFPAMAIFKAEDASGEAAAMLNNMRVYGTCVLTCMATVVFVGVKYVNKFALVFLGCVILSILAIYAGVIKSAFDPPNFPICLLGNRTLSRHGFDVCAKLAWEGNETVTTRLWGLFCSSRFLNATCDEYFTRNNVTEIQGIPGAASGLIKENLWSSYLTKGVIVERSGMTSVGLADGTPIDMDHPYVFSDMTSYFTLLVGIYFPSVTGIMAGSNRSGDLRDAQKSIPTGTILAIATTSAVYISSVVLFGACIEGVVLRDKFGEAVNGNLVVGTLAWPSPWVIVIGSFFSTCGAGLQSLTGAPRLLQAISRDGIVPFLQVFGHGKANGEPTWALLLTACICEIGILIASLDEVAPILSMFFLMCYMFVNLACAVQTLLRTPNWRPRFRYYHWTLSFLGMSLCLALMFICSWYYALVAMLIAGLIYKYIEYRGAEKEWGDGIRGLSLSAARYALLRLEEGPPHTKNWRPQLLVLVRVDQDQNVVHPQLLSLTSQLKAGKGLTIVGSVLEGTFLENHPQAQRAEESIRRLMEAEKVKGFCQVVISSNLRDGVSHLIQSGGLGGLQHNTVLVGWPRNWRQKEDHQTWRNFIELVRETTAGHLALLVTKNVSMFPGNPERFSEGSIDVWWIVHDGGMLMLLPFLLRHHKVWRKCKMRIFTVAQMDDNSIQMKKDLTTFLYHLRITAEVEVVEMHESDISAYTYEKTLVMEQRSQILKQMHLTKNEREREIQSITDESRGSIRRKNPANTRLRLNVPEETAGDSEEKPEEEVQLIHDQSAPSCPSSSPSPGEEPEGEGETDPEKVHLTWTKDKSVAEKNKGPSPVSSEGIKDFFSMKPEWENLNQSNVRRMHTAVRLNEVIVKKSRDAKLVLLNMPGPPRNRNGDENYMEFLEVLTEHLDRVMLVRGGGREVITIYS
Diaphorase act: compounds boosting diaphorase resazurin reduction – biochemical, uHTS, resorufin fluorescence, counter-screen for diaphorase-coupled primary assays, primary screen; Diaphorase/resazurin coupled assay, 16 min; stronger effect = higher value; 1 = vehicle wells, 0 = NADH-free wells; activation factor at 20 µM; 190,000 tested, 0.005% active;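 active = diaphorase activity raised at least twofold by the compound at 20 µM; inactive = activation factor below 2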
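Material: bacterial diaphorase enzyme (C. kluyveri); amount: enzyme 0.07 U/mL final; reagent: NADH substrate 0.114 mM plus resazurin dye 0.1 mM, final; doses: single compound dose of 20 µM, 1% DMSO final; timing: 16 min enzyme reaction, ambient temperature; measured by: fluorescence of resorufin, 544 nm excitation, 590 nm emission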
WT yeast gro inh: growth inhibition of WT strain, primary screen, mitochondrial fusion inhibitor project, WT and mutant strains, chemical genetic; mitochondrial fusion phenotypic screen; inhibition, % at 10 µM; 190,000 tested, 2.1% active; in the data active = inhibition above about 58%; tested in S. cerevisiae
Starred values were filed as active, the others as inactive; · = no result shown.

SMILES	L major viab	Diaph inh CS	ROMK mod	KCC2 mod	Diaphorase act	WT yeast gro inh
COc1ccc(OC)c(S(=O)(=O)N(C)CC(=O)Nc2cc(Cl)ccc2OC)c1	99.6*	7.3	·	-0.131	0.9	1.5
CC(=O)c1sc(N/N=C\c2cccc(Br)c2)nc1C	10.2	10.5	-0.331	-0.773	0.9	50.4
Brc1ccccc1OCCCCn1cnc2ccccc21	19.2	21.5	-1.48	-0.265	0.8	47.5
CCCC[C@@H]1C[C@H]1[C@@H](NC(=O)c1cccs1)c1ccc(Cl)cc1	40.5	28.0	-0.524	-0.221	0.7	70.0*
Cc1ccc(S(=O)(=O)c2c(N)n(CCCO)c3nc4ccccc4nc23)cc1	73.0*	21.1	-0.00184	0.411	0.8	-1.3
CCc1ccccc1NC(=O)Cn1nnc(-c2cccnc2)n1	-3.5	9.7	0.754	·	0.9	0.1
O=C1OCC2=C1C(c1ccc(F)cc1)c1cc3c(cc1N2)OCO3 (configuration not stated)	4.4	6.1	2.77*	-0.00974	0.9	-3.9
CN(Cc1ccc(O)cc1)C1CCCCC1	93.3*	7.7	-0.085	·	0.9	12.5
Cc1ccc(Cn2c(=N)n(CC(=O)c3ccc([N+](=O)[O-])cc3)c3ccccc32)cc1	73.6*	-19.6	·	-0.0112	1.2	3.6
CCOC(=O)c1ccc(NC(=O)CSc2n[nH]c(-c3ccncc3)n2)cc1	-3.6	50.6*	·	-0.0418	0.5	20.2
CC(=O)c1sc(NC(=O)c2cc(-c3ccccc3)nn2-c2ccccc2)nc1C	18.6	24.8	1.14	3.31	0.8	43.1
CCOC(=O)c1oc2ccc(Cl)cc2c1NC(C)=O	-3.6	-1.6	1.67	0.71	1	-1.1
COc1ccccc1N1CCN(CC(O)c2ccc3cc[nH]c3c2)CC1 (configuration not stated)	89.2*	18.4	·	0.0503	0.8	11.4
O=C(N/N=C/C=C/c1ccco1)/C(=C/c1ccccc1)NC(=O)c1ccccc1	23.4	20.8	-0.308	-0.434	0.8	0.2
CCNc1nc(NC(C)CC)nc(ON=C(C)C)n1 (configuration not stated)	19.8	5.9	0.348	0.395	0.9	12.4
CN(C)C(=O)COC(=O)c1ccc(S(=O)(=O)NCc2ccco2)cc1	·	·	·	0.79	·	·
Cn1c(SCC(=O)N/N=C/c2ccc([N+](=O)[O-])s2)nnc1-c1ccc(Cl)cc1	100.4*	18.2	-0.983	0.0605	0.8	84.6
CC(=O)Nc1ccc(S(=O)(=O)NCc2ccc(C(=O)NC(C)c3ccccc3)cc2)cc1 (configuration not stated)	-2.9	6.9	·	0.0134	0.9	-12.0
O=C(NC1CCCCC1)c1ccc(CS(=O)(=O)Cc2ccccc2F)o1	3.1	16.2	·	0.439	0.8	2.4
C/C(=C\c1ccccc1)CN1CCN(c2ccccc2F)CC1	-2.4	17.3	0.528	0.41	0.8	6.7
CSc1cccc(CN2CCN(Cc3ccc(F)c(F)c3)C(CCO)C2)c1 (configuration not stated)	78.8*	18.2	·	0.966	0.8	0.1
Cc1cccc(C(C)(C)C)c1OCCOCCN1CCCC1	49.6	10.4	-0.581	0.407	0.9	-1.1
CCOc1ccc(NC(=S)N(CCCN2CCCC2)Cc2cccn2Cc2ccc(Cl)cc2)cc1	100.0*	-0.9	·	0.722	1	70.7*
CCOC(=O)c1c(NC(=O)CCNCc2ccco2)sc2c1CCC2	·	·	-0.497	-1.46	·	·
N=c1n(CC(=O)c2cccs2)c2ccccc2n1Cc1ccccc1	·	·	·	-0.161	·	·
SMILES	L major viab	Diaph inh CS	ROMK mod	KCC2 mod	Diaphorase act	WT yeast gro inh
CC(C)C[C@H](NC(=O)c1nc[nH]c1C(=O)NC1CCN(C(=O)OC(C)(C)C)CC1)C(=O)OC(C)(C)C	30.7	34.9	·	0.13	0.7	46.6
Cc1cc(C)c(S(=O)(=O)N2CCN(C(=O)c3cccs3)CC2)c(C)c1	61.9*	6.6	0.384	-0.943	0.9	7.3
CCCCCc1ccc(-c2ccc(/C=C/C(=O)O)cc2)nc1	46.8	13.6	-0.0732	-1.53	0.9	31.6
O=C(c1ccc(S(=O)(=O)N2CCCCC2)cc1)N1CCN(c2ccccc2)CC1	16.2	1.3	·	-0.927	1	1.9
CCOc1ccccc1CNC(=O)c1cc2oc3ccccc3c2n1CC	97.2*	22.4	-0.153	·	0.8	24.5
COc1cc(OC)c(N(C)S(=O)(=O)c2cccc(C(=O)OCC(=O)NCc3ccco3)c2)cc1Cl	53.2*	14.0	0.331	-0.637	0.9	-15.8
O=C(COc1ccccc1)N(CCc1ccccc1)c1nc(-c2ccc(F)cc2)cs1	3.7	12.0	·	-0.452	0.9	7.1
CCOCCN1CCN(c2c3c(nc4cc(-c5ccc(F)cc5)nn24)CCC3)CC1	10.2	23.1	-0.514	-0.035	0.8	9.5
Cc1cccc(OCCOCCN2CCNCC2)c1C	8.4	7.6	-1.7	0.321	0.9	2.1
CC(C)c1ccc(C2C3=C(CC(C)(C)CC3=O)NC3=C2C(=O)c2ccccc23)cc1 (configuration not stated)	88.8*	20.2	·	-0.443	0.8	-1.7
CCOc1ccc(OCCC(=O)Nc2ccc(F)cc2C)cc1	0.4	16.3	1.71	0.085	0.8	2.4
CCCCn1nc2cc(C(=O)NCCCCc3ccccc3)ccc2c1OCC	72.6*	7.8	·	0.542	0.9	32.4
O=C(COc1ccccc1)Nc1ccc2c(c1)Cc1cc(NC(=O)COc3ccccc3)ccc1-2	-8.2	-8.1	·	0.327	1.1	-7.0
O=C(C[n+]1cccc(CO)c1)Nc1nc2ccccc2s1	-7.8	2.9	0.879	-0.0492	1	0.4
Cc1onc(-c2ccc(Cl)cc2Cl)c1-c1csc(N/N=C/c2ccccc2)n1	·	·	·	1.15	·	·
COCCNC(=S)N1CCC(NC(=O)Nc2ccc(C)cc2)CC1	-7.8	24.5	-0.47	0.0149	0.8	0.3
OC(COc1ccc(OCC(O)CN2CCCCCC2)cc1)CN1CCCCCC1 (configuration not stated)	29.9	-12.5	0.843	·	1.1	-10.3
Cc1ccc(CN2CCN(CCC(C)C)C(CCO)C2)s1 (configuration not stated)	6.0	5.4	·	0.0593	0.9	1.3
CSC1=NC2(CC(c3ccccc3)Oc3cc(O)ccc32)CC(C)(C)N1 (configuration not stated)	4.0	19.5	-3.98*	-0.657	0.8	-1.2
O=C1OC(Nc2ccc3ncccc3c2)c2ccccc21 (configuration not stated)	19.4	56.3*	·	·	0.4	-3.2
c1ccc(COc2ccc(OCCCN3CCCC3)cc2)cc1	99.8*	-8.6	0.86	1.45	1.1	-4.3
COc1ccccc1CN1CCNC(=O)C1CC(=O)NC1Cc2ccccc2C1 (configuration not stated)	2.2	2.8	-0.0966	-0.0695	1	5.5
